What was measured:
[1] = Toxicity in po dosed albino Sprague-Dawley rat assessed as behavioral changes measured at 0.25 to 4 hrs; assay type: organism-based; settings: in vivo
How it was run: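 Male albino Sprague-Dawley rats given compound intraperitoneally or orally (NINDS ASP); neurological impairment judged from behavioral toxicity effects. Preset screening doses (e.g., 30 mg/kg); for adequately active compounds, TD50 (mg/kg, 95% confidence intervals) derived from dose–effect data at time of peak effect.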

[2] = molecular target: T1, Alpha-1B adrenergic receptor (Homo sapiens) (UniProt P35368); assay: Inhibition of adrenergic alpha-1B receptor (unknown origin) at 10 uM relative to control
T1 sequence (whole entry): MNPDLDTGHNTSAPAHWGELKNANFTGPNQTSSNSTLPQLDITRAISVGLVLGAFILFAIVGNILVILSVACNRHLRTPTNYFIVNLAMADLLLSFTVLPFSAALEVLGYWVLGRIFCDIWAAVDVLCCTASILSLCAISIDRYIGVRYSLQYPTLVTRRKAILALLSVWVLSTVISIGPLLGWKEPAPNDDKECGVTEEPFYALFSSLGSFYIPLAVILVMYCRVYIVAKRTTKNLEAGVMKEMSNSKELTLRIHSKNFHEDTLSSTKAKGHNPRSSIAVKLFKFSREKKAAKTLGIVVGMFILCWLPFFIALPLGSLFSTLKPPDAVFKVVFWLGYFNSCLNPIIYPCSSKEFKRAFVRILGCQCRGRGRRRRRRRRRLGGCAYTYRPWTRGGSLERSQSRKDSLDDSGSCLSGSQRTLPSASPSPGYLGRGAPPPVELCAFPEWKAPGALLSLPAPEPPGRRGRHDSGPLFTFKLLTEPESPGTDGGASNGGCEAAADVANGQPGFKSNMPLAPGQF

[3] = molecular target: T2, Alpha-2A adrenergic receptor (Homo sapiens) (UniProt P08913); assay: Inhibition of adrenergic alpha-2A receptor (unknown origin) at 10 uM relative to control
T2 sequence (whole entry): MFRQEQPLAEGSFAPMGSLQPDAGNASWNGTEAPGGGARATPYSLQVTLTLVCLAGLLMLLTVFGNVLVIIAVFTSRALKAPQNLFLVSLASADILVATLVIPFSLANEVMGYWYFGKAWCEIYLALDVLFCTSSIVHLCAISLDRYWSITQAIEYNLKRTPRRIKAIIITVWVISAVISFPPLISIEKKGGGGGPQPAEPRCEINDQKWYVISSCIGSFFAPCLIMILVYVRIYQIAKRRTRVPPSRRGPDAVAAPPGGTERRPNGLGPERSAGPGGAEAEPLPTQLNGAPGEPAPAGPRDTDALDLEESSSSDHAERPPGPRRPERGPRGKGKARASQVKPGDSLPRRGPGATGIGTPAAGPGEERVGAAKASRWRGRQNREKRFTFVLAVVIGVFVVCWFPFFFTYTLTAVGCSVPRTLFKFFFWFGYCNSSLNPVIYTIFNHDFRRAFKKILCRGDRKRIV

[4] = molecular target: T3, Muscarinic acetylcholine receptor M1 (Homo sapiens) (UniProt P11229); assay: Inhibition of muscarinergic M1 receptor (unknown origin) at 10 uM relative to control
T3 sequence (whole entry): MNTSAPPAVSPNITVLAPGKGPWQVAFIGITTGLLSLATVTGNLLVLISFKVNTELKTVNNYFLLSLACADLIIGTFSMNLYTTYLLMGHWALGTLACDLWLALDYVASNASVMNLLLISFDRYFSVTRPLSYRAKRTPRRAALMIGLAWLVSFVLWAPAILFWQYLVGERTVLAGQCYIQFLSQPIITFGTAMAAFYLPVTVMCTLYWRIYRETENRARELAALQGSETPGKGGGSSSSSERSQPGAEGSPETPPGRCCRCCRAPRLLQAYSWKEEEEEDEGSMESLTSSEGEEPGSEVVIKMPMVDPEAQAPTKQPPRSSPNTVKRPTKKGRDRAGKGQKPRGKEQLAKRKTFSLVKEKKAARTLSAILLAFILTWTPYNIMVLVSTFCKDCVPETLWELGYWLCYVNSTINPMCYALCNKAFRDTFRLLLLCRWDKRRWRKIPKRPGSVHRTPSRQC

[5] = molecular target: D(3) dopamine receptor (Homo sapiens) (UniProt P35462); assay: Inhibition of dopaminergic D3 receptor (unknown origin) at 10 uM relative to control
[6] = molecular target: T4, Muscarinic acetylcholine receptor M2 (Homo sapiens) (UniProt P08172); assay: Inhibition of muscarinergic M2 receptor (unknown origin) at 10 uM relative to control
T4 sequence (whole entry): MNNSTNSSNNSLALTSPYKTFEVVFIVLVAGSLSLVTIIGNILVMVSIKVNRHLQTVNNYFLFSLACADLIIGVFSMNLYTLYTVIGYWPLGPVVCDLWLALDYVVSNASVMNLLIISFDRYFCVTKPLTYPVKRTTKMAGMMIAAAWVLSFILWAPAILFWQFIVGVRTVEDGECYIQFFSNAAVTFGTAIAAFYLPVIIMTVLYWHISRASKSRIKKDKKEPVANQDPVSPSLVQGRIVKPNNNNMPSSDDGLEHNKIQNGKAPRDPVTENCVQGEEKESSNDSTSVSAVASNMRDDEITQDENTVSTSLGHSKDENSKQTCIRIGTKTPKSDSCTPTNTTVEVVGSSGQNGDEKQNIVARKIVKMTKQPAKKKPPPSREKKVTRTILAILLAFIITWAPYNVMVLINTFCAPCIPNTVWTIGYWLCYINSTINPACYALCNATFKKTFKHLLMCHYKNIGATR

[7] = Solubility of the compound in water at 300 uM; assay type: physicochemical
How it was run: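 Hydrochloride salts checked for dissolution in water at 300 µM.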

[8] = species: Homo sapiens; assay: Inhibition of sigma-2 receptor (unknown origin) at 10 uM relative to control
[9] = molecular target: 5-hydroxytryptamine receptor 7 (Homo sapiens) (UniProt P34969); assay: Inhibition of 5-HT7 receptor (unknown origin) at 10 uM relative to control
[10] = molecular target: Beta-2 adrenergic receptor (Homo sapiens) (UniProt P07550); assay: Inhibition of adrenergic beta-2 receptor (unknown origin) at 10 uM relative to control
[11] = molecular target: Histamine H1 receptor (Homo sapiens) (UniProt P35367); assay: Inhibition of histamine H1 receptor (unknown origin) at 10 uM relative to control
[12] = molecular target: Histamine H2 receptor (Homo sapiens) (UniProt P25021); assay: Inhibition of histamine H2 receptor (unknown origin) at 10 uM relative to control
Sequence of Histamine H2 receptor (Homo sapiens) (P25021 whole entry): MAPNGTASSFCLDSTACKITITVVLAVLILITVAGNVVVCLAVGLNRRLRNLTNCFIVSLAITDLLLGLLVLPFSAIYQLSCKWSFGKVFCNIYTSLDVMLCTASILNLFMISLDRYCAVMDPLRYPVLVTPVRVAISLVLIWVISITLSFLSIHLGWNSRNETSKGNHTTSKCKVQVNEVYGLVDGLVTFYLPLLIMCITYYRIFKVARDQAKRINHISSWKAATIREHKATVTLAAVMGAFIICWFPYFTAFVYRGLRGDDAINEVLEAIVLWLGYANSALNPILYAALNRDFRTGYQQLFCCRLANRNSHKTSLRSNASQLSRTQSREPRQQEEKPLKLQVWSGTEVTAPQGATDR

Sequence of Beta-2 adrenergic receptor (Homo sapiens) (P07550 whole entry, looked up): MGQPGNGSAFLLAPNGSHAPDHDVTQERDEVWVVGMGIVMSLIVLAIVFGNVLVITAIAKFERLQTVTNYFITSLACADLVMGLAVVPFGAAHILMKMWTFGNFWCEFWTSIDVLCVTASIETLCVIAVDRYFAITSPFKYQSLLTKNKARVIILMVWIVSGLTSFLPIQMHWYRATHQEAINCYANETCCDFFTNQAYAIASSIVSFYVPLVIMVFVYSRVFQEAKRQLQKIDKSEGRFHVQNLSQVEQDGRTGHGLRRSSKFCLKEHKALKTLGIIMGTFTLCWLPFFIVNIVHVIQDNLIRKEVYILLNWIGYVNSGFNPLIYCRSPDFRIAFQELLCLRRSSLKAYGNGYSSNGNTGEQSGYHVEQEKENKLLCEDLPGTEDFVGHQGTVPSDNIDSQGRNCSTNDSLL
Sequence of 5-hydroxytryptamine receptor 7 (Homo sapiens) (P34969 whole entry): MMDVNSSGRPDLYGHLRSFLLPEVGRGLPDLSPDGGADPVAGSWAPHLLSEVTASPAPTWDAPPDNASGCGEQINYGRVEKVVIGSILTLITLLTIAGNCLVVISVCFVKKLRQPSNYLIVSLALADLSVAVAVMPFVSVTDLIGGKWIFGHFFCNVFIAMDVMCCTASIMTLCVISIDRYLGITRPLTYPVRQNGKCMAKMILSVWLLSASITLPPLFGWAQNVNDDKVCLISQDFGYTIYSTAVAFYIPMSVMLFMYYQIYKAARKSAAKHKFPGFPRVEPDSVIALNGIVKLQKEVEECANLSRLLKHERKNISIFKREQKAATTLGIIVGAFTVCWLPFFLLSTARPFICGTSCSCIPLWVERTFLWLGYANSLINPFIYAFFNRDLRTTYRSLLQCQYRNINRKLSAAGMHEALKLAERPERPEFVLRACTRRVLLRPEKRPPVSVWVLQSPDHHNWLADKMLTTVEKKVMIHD
Sequence of Histamine H1 receptor (Homo sapiens) (P35367 whole entry): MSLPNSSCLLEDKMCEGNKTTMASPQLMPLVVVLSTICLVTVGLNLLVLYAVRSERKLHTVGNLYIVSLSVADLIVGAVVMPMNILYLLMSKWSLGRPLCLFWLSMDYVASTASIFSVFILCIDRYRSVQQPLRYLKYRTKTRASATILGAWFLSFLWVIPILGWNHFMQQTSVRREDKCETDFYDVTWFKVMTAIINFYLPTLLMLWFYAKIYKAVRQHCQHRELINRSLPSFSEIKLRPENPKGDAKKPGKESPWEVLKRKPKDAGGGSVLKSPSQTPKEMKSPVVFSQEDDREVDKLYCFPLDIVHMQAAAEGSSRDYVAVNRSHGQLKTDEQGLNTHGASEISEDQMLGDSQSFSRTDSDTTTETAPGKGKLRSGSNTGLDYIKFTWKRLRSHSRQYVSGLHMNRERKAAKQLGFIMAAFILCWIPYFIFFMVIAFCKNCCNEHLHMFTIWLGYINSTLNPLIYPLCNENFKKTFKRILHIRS
Sequence of D(3) dopamine receptor (Homo sapiens) (P35462 whole entry): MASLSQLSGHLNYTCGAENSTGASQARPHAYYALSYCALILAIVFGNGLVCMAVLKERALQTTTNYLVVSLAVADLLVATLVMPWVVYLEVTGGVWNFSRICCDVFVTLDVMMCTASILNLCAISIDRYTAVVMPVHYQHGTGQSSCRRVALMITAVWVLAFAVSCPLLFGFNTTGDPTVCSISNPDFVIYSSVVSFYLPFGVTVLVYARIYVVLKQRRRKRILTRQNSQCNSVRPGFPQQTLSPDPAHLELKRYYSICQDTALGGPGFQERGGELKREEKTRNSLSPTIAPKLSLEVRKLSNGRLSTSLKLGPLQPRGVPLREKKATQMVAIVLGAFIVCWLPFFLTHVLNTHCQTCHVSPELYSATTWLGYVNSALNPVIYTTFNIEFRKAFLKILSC

**Q.** For `Cl.NCc1ccc(OCc2ccccc2)cc1`, which TD50 [1] is on record?
**A.** > 30 mg/kg

**Q.** What about the inhibition [2] of the same compound?
**A.** 0.5%

**Q.** What about the inhibition [3] of the same compound?
**A.** 47.3%

**Q.** What about the inhibition [4] of the same compound?
**A.** 28.9%

**Q.** What about the inhibition [5] of the same compound?
**A.** 14.3%

**Q.** And the inhibition [6]?
**A.** -2.5%

**Q.** What about the solubility [7] of the same compound?
**A.** soluble

**Q.** What about the inhibition [8] of the same compound?
**A.** 56.6%

**Q.** And the inhibition [9]?
**A.** 56.3%

**Q.** What about the inhibition [10] of the same compound?
**A.** 11.8%

**Q.** What about the inhibition [11] of the same compound?
**A.** 7.6%

**Q.** And the inhibition [12]?
**A.** -4%

**Q.** With `Cl.NCc1ccc(OCc2ccc(F)cc2)cc1` as the compound, how does the TD50 [1] read?
**A.** > 30 mg/kg

**Q.** What about the inhibition [3] of the same compound?
**A.** 55.4%

**Q.** And the inhibition [4]?
**A.** 18.6%

**Q.** And the inhibition [5]?
**A.** 16.7%

**Q.** What about the inhibition [6] of the same compound?
**A.** 12.6%

**Q.** What about the solubility [7] of the same compound?
**A.** soluble

**Q.** What about the inhibition [8] of the same compound?
**A.** 67.6%

**Q.** What about the inhibition [9] of the same compound?
**A.** 67.7%

**Q.** What about the inhibition [10] of the same compound?
**A.** 2.2%

**Q.** And the inhibition [11]?
**A.** -5.8%

**Q.** What about the inhibition [12] of the same compound?
**A.** 29.7%

**Q.** Which TD50 [1] does the source give for `Cl.NCc1ccc(OCc2cccc(F)c2)cc1` here?
**A.** > 30 mg/kg

**Q.** And the inhibition [2]?
**A.** 24.8%

**Q.** What about the inhibition [3] of the same compound?
**A.** 57.2%

**Q.** What about the inhibition [4] of the same compound?
**A.** 37.5%

**Q.** And the inhibition [5]?
**A.** 14%

**Q.** What about the inhibition [6] of the same compound?
**A.** -6%

**Q.** And the solubility [7]?
**A.** soluble

**Q.** What about the inhibition [8] of the same compound?
**A.** 58.4%

**Q.** What about the inhibition [9] of the same compound?
**A.** 59.1%

**Q.** What about the inhibition [10] of the same compound?
**A.** 9.2%

**Q.** And the inhibition [11]?
**A.** 5.2%

**Q.** For `Cl.NCc1ccc(OCc2ccccc2OC(F)(F)F)cc1`, which TD50 [1] is on record?
**A.** > 30 mg/kg

**Q.** What about the inhibition [2] of the same compound?
**A.** -2.4%

**Q.** What about the inhibition [3] of the same compound?
**A.** 59.2%

**Q.** And the inhibition [4]?
**A.** 67.3%

**Q.** And the inhibition [5]?
**A.** 33.9%

**Q.** What about the inhibition [6] of the same compound?
**A.** 3.8%

**Q.** What about the solubility [7] of the same compound?
**A.** soluble

**Q.** And the inhibition [8]?
**A.** 89.8%

**Q.** What about the inhibition [9] of the same compound?
**A.** 38.7%

**Q.** And the inhibition [10]?
**A.** 5%

**Q.** And the inhibition [11]?
**A.** 15.6%

**Q.** What about the inhibition [12] of the same compound?
**A.** 5.8%

**Q.** With `Cl.NCc1ccc(OCc2cccc(Cl)c2)cc1` as the compound, how does the TD50 [1] read?
**A.** > 30 mg/kg

**Q.** What about the inhibition [2] of the same compound?
**A.** 11.4%

**Q.** What about the inhibition [3] of the same compound?
**A.** 74%

**Q.** What about the inhibition [4] of the same compound?
**A.** 17.6%

**Q.** And the inhibition [5]?
**A.** 38.1%

**Q.** What about the inhibition [6] of the same compound?
**A.** 13.1%

**Q.** What about the solubility [7] of the same compound?
**A.** soluble

**Q.** What about the inhibition [8] of the same compound?
**A.** 80.5%

**Q.** What about the inhibition [9] of the same compound?
**A.** -1.9%

**Q.** What about the inhibition [10] of the same compound?
**A.** -5.7%

**Q.** What about the inhibition [11] of the same compound?
**A.** 1.4%

**Q.** And the inhibition [12]?
**A.** -7.4%

**Q.** With `Cl.NCc1ccc(OCc2ccccc2F)cc1` as the compound, how does the TD50 [1] read?
**A.** > 30 mg/kg

**Q.** And the inhibition [2]?
**A.** 13.6%

**Q.** What about the inhibition [3] of the same compound?
**A.** 39%

**Q.** And the inhibition [4]?
**A.** 42%

**Q.** What about the inhibition [5] of the same compound?
**A.** 24.1%

**Q.** What about the inhibition [6] of the same compound?
**A.** -7.5%

**Q.** And the solubility [7]?
**A.** soluble

**Q.** What about the inhibition [8] of the same compound?
**A.** 71.6%

**Q.** What about the inhibition [9] of the same compound?
**A.** 43.5%

**Q.** And the inhibition [10]?
**A.** 17.4%

**Q.** What about the inhibition [11] of the same compound?
**A.** 6.7%

**Q.** And the inhibition [12]?
**A.** 1.6%

**Q.** What does the source list for `Cl.NCc1ccc(OCc2cccc(OC(F)(F)F)c2)cc1`?
**A.** TD50 [1]: > 30 mg/kg; inhibition [2]: -3.8%; inhibition [3]: 47%; inhibition [5]: 33.5%; inhibition [6]: 4.5%; solubility [7]: soluble; inhibition [8]: 87.5%; inhibition [9]: 43.6%; inhibition [10]: -8.1%; inhibition [11]: 12.1%; inhibition [12]: 4.2%

**Q.** What does the source list for `Cl.NCc1ccc(OCc2ccc(OC(F)(F)F)cc2)cc1`?
**A.** TD50 [1]: > 30 mg/kg; inhibition [2]: 4.1%; inhibition [3]: 48.2%; inhibition [4]: 26.6%; inhibition [5]: 13.3%; inhibition [6]: 1.9%; solubility [7]: soluble; inhibition [8]: 86.4%; inhibition [9]: 29.3%; inhibition [10]: 9.1%; inhibition [11]: 14.7%; inhibition [12]: -2.7%

**Q.** With `Cl.NCc1ccc(OCc2ccc(Cl)cc2)cc1` as the compound, how does the TD50 [1] read?
**A.** > 30 mg/kg

**Q.** What about the inhibition [3] of the same compound?
**A.** 65.9%

**Q.** What about the inhibition [4] of the same compound?
**A.** 18.8%

**Q.** What about the inhibition [5] of the same compound?
**A.** 22.6%

**Q.** What about the inhibition [6] of the same compound?
**A.** 10.9%

**Q.** What about the solubility [7] of the same compound?
**A.** soluble

**Q.** And the inhibition [8]?
**A.** 79.2%

**Q.** What about the inhibition [9] of the same compound?
**A.** 45.4%

**Q.** What about the inhibition [10] of the same compound?
**A.** 17.1%

**Q.** What about the inhibition [11] of the same compound?
**A.** 0.3%

**Q.** What about the inhibition [12] of the same compound?
**A.** 16.8%

From ChEMBL document CHEMBL3091364, “Benzyloxybenzylammonium chlorides: Simple amine salts that display anticonvulsant activity” (Bioorg Med Chem, 2013)
